Rows were chosen to be rich in hits. Some 3.8% of all compounds tested hit in one or more screens of this group.
rCAG binder – molecules binding r(CAG) RNA repeats. AID 651821. inhibition, % at 3 µM. actives 1.3% (n = 370,000). r(CAG) RNA repeat, TO-PRO-1 dye displacement fluorescence;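 active = inhibition above the plate cutoff, the mean of all test compounds on that plate plus 3 SD, cut at about 35% in these data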;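 also: higher means more dye released from RNA so lower well fluorescence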
MPTP block – inhibitors of mitochondrial permeability transition pore; inhibition, % at 10 µM; AID 602449; isolated mouse mitochondria, Ca2+ swelling absorbance, 30 min; actives 1.4% (n = 360,000);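 active = inhibition of 50% or more, scaled per plate between neutral and stimulator controls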
T cell modulator – T cell immune modulation candidate. response (vesicle binding), % at 7 µM. 2C CD8+ T cell-vesicle binding, flow cytometry; hits give low values. actives 0.068% (n = 330,000);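 active = response, share of CD8 T cells binding vesicles, and their 90th percentile fluorescence all below set limits, cut at about 80% in these data, passing the limit was not always enough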;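 also: values below 100% mean blocked vesicle binding to the CD8+ T cells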
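Also added: QL9-peptide-loaded Drosophila micro-vesicles bearing Ld, ICAM-1 and B7-1; Test system: purified 2C TCR transgenic mouse naive CD8+ T cells; Measured by: cytometric PE anti-B7-1 and Alexa647 anti-CD8 signals after 1% paraformaldehyde fixation; Timing: binding step 1.5 h, 37 °C, antibody labelling 20 min, ice.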
B2AR ag – human beta-2 adrenergic receptor agonism by FAP. P07550. Am2.2-beta2AR cells, FAP receptor internalization, flow cytometry. response, % (no concentration beside the values). actives 0.43% (n = 340,000);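 active = response above a set limit, near 3 SD of response in nonfluorescent compounds, cut at about 42% in these data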
Target sequence (P07550 whole entry, looked up): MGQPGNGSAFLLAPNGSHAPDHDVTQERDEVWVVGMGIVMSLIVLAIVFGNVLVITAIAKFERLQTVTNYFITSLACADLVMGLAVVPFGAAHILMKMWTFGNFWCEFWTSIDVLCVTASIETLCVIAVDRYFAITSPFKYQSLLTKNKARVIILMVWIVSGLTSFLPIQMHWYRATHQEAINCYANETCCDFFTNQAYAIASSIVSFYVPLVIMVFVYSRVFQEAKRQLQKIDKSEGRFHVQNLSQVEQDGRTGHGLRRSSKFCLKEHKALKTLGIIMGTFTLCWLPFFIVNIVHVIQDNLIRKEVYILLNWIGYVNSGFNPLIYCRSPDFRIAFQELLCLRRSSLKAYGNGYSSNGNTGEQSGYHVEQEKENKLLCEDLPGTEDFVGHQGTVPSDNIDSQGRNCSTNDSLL
Exocytosis inh – blocks lytic granule exocytosis | TALL-104 LAMP-1 surface exposure, flow cytometry; cells stimulated with thapsigargin and PMA | inhibition, % at 10 µM | actives 0.66% (n = 360,000);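 active = inhibition above about 55%, limit read from the data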
V-ATPase pH – alters yeast V-ATPase proton transport | S. cerevisiae, pHLuorin cytosolic pH fluorescence | actives 0.37% (n = 350,000) | response, % at 10 µM; in the data active = response mostly above about 7.3%, no sharp cut-off; inactive = mostly below about 5.4%; also: actives read high
MPTP counter – Rhodamine 123 counter-screen of mitochondrial pore hits. shares compounds with MPTP block. isolated mitochondria, membrane potential, Rhodamine 123 fluorescence. inhibition, % at 10 µM. actives 78% (n = 5,000); in the data active = inhibition above about 22%
Exocytosis CP01 – lytic granule exocytosis inhibition; TALL-104 cells, LAMP-1 externalization, flow cytometry; stimulated with PMA plus thapsigargin; AID 651954; inhibition, % at 10 µM; actives 11% (n = 1,500); shares compounds with Exocytosis inh; in the data active = inhibition above about 60%
rCAG binder conf – r(CAG) RNA repeat binding, confirmation. actives 70% (n = 4,300). inhibition, % at 3 µM. TO-PRO-1 dye displacement fluorescence. shares compounds with rCAG binder. AID 652065;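 active = inhibition above a per-plate cutoff, the mean inhibition of sample wells plus 3 SD, cut at about 35% in these data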;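 also: loss of TO-PRO-1 fluorescence as compound displaces dye from 1x1 AA loop RNA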
DNA CAG counter – DNA CAG dye complex inhibition counter-screen. shares compounds with rCAG binder. d(CAG) DNA oligo TO-PRO-1 dye displacement, fluorescence. inhibition, % at 3 µM. actives 94% (n = 4,300). AID 652068;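 active = inhibition above its plate's cutoff, the mean test-well inhibition plus 3 SD, cut at about 4.8% in these data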;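 also: hits displace the dye from DNA and so lower well fluorescence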
A number is an active result; - = inactive; . = no result given.

SMILES	rCAG binder	MPTP block	T cell modulator	B2AR ag	Exocytosis inh	V-ATPase pH	Exocytosis CP01	others
Cc1ccc(NC(=O)[C@H]2CC(=O)O[C@@H]2c2ccccc2)cc1C	-	.	.	.	.	.	.
OC(CCN1CCC2CCC(C2)C1)c1ccc(Br)cc1 (configuration not stated)	-	-	.	-	59.0	-	-
Cc1cc(OCCCC(=O)Nc2cccc(-n3cnnn3)c2)ccc1Cl	-	-	-	-	66.3	-	-
O=C(c1ccccc1)N1CCC2CCN(S(=O)(=O)c3ccccc3)CC21 (configuration not stated)	-	.	.	.	.	.	.
CC(NCc1ccco1)C(=O)N1CCOCC1 (configuration not stated)	-	.	.	.	.	.	.
CCc1cc2ccccc2nc1SCC(=O)NC1CCCC1	-	-	-	-	79.4	-	-
CN(C)CCNc1nc2sc3c(c2c(=O)n1Cc1ccccc1)CCCCC3	-	-	.	-	57.4	-	-
Cc1ccc(NC(=O)Nc2ccc3c(c2)nnn3C)cc1C	-	-	-	-	-	-	.
O=C(O)c1cc(S(=O)(=O)Nc2cc(Cl)ccc2Oc2ccccc2)ccc1O	72	72	-	-	-	-	.	MPTP counter=86;rCAG binder conf=67;DNA CAG counter=31
CCN(c1ccc2c(c1)OCO2)S(=O)(=O)c1cc2c(cc1Br)CCN2C(=O)C1CC1	-	-	.	-	-	-	.
CCOC(=O)c1ccc(NC(=S)Nc2ccc(C)cc2)cc1	-	-	-	-	-	-	.
CC(NC(=O)Nc1ccc([N+](=O)[O-])cc1)C(c1ccccc1)N1CCOCC1 (configuration not stated)	-	-	-	-	-	-	.
c1cn2c(NC3CCCC3)c(-c3ccc(N4CCOCC4)cc3)nc2cn1	-	-	-	-	-	-	.
O=C(CCN1CCc2ccccc2C(c2ccccc2)C1)c1ccc2c(c1)OCCO2 (configuration not stated)	-	83	-	-	96	-	81	MPTP counter=-
COCCCNC(=O)[C@@H](Cc1ccccc1)NC(=O)[C@H]1O[C@@H](n2ccc(=O)[nH]c2=O)[C@H](O)[C@@H]1O	-	.	.	.	.	.	.
O=C(NCc1cccnc1)/C(=C\c1ccc(-c2ccc(Br)cc2)o1)S(=O)(=O)c1ccccc1	-	-	-	-	83.0	-	-
CCn1c2ccccc2c2cc(NC(=O)COC(=O)c3cccc(F)c3F)ccc21	-	.	.	.	.	.	.
C[C@H](NC(=O)Nc1ccc2c(c1)OCCO2)C(=O)O	-	-	-	-	101	-	-
COc1ccc(OC)c(-c2csc(NC(=O)Cc3ccccc3OC)n2)c1	-	-	-	-	68	-	-
CCCCCOc1ccc(/C=N/NC(=O)CSc2nnc(-c3ccc(OC)cc3)n2-c2ccc(C)cc2)cc1	-	.	.	.	.	.	.
CC(=O)N1CCN(S(=O)(=O)c2cccc(C(=O)NCCC3=CCCCC3)c2)CC1	-	-	-	-	66.8	-	-
Cc1cc(C)c2sc(N(CCCN(C)C)C(=O)c3ccc(S(=O)(=O)N4CCCc5ccccc54)cc3)nc2c1	-	64	-	-	58	-	-	MPTP counter=-
COc1cc(NC(=O)c2cc(OC)c(OC)c(OC)c2)c2ncccc2c1	-	-	.	-	93.5	-	-
N#Cc1ccc(CSC2=NCCN2)cc1	-	-	-	-	-	-	.
NC(=O)c1ccccc1NC(=O)c1ccccc1Cl	-	-	-	-	-	-	.
SMILES	rCAG binder	MPTP block	T cell modulator	B2AR ag	Exocytosis inh	V-ATPase pH	Exocytosis CP01	others
O=C(O)c1nn(CCOc2cccc(Br)c2)c(=O)c2ccccc12	-	-	-	-	73	-	-
Cc1cc(C)c2sc(N(CCCN(C)C)C(=O)c3ccc(S(=O)(=O)N4CCc5ccccc5C4)cc3)nc2c1	.	72	-	51	56	-	63	MPTP counter=-
CCc1cc(=O)oc2cc(OCC(=O)NC3CC(C)(C)NC(C)(C)C3)ccc12	-	-	-	-	-	-	.
Clc1ccccc1Cn1ccc2ccc(-c3ccc4ccn(Cc5ccccc5Cl)c4c3)cc21	-	.	.	.	.	.	.
CCOC(=O)CC[C@H]1CC[C@]2(CCCN(S(=O)(=O)C3CCCCC3)C2)O1	-	.	.	.	.	.	.
Fc1ccccc1Cn1ccc2ccc(-c3ccc4ccn(Cc5ccccc5F)c4c3)cc21	-	.	.	.	.	.	.
O=C(c1ccc2c(c1)OCO2)N1CCN(c2ccc(C(F)(F)F)cn2)CC1	-	-	-	-	-	-	.
COc1ccccc1NS(=O)(=O)c1ccc(O)c(C(=O)OCc2cccc([N+](=O)[O-])c2)c1	-	-	-	-	-	-	.
Cc1oc(=O)c(NC(=O)c2cccc(Cl)c2)cc1C(=O)c1ccccc1	-	-	-	-	96.9	-	-
O=S(=O)(Nc1ncnc2scc(-c3ccc(F)cc3)c12)c1cc(F)ccc1F	54	57	-	-	-	-	.	MPTP counter=75;rCAG binder conf=55;DNA CAG counter=20
COc1ccc(C(=O)/C(C#N)=N/Nc2cccc([N+](=O)[O-])c2)cc1	44.3	94.5	.	-	-	-	.	MPTP counter=80.7;rCAG binder conf=51.6;DNA CAG counter=13.1
COC(=O)[C@]1(CNC(=O)c2cc(F)ccc2F)CC(=O)N(C)[C@@H]1c1ccccc1	-	.	.	.	.	.	.
O=C1S/C(=C\c2ccc(O)c([N+](=O)[O-])c2)C(=O)N1c1ccccc1Cl	47.8	59.0	-	-	-	-	.	MPTP counter=71.5;rCAG binder conf=44.0;DNA CAG counter=11.3
COc1ccc2sc(N(CCCN(C)C)C(=O)c3ccc(S(=O)(=O)N4CCc5ccccc5C4)cc3)nc2c1	-	86	-	-	76	-	84	MPTP counter=-
N#Cc1c(Nc2ccccc2Cl)s[nH]c1=O	-	-	-	-	78.5	-	94.6
O=C(Nc1ccc(F)cc1)OCCN1CCN(Cc2ccccc2)CCC1=O	-	-	-	-	-	-	.
Cc1csc2sc(-c3ccnc(SCC(=O)NCc4ccccc4)n3)c(C)c12	-	-	-	-	66.1	-	-
Cc1ccc(-c2nc3c(c(=O)[nH]c(=O)n3Cc3ccccc3)n2C)o1	-	-	.	-	97.5	-	-
